# Bioassay records as filed in PubChem BioAssay.
# The list is not random: actives were taken first. Their share in the collection is about 2.7%.
# ASAP1 GAP inh: blocks human ASAP1-stimulated Arf1 GTP hydrolysis; Q9ULH1; GDP FP detection; inhibition, % at 16.5 µM; hit rate 0.19% among 360,000; AID 624377; in the data active = inhibition above about 25%
# pPAFAH FP inh: pPAFAH (human) enzyme inhibition; inhibition, % at 3.39 µM; AID 463082; hit rate 1.5% among 330,000; recombinant pPAFAH, FP-rhodamine probe fluorescence polarization;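 active = inhibition above the mean inhibition across the screen plus 3 SD, cut at about 25% in these data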;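 also: inhibitors block binding of the rhodamine activity-based probe so polarization drops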
# ARFGAP1 inhibitor: rat ARFGAP1 inhibition; Q62848; Arfgap1-stimulated ARF1 GTP hydrolysis, GDP FP detection; inhibition, % at 16.5 µM; hit rate 0.26% among 360,000; AID 651572;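 active = inhibition above a per-plate limit, mean inhibition of low control wells plus 3 SD, cut at about 25% in these data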
# Target sequence (Q62848 1-136 limits assumed): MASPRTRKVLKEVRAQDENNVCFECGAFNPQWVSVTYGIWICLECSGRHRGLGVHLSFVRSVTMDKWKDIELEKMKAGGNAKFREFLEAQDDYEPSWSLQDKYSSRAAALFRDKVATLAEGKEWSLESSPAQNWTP
#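 System: truncated rat Arfgap1 GAP domain / Medium: HEPES-based buffer, pH 7.5 / Also added: N-terminally truncated human ARF1-GTP substrate / Incubation: enzyme reaction 120 min at 25 °C after 20 min preincubation / Measured by: FP of antibody-bound GDP Alexa 633 tracer, ex 620/em 688 nm / Replicates: singlicate, each compound tested once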
# PAFAH1B2 FP inh: blocks human PAF acetylhydrolase 1b catalytic subunit 2 | inhibition, % at 3.39 µM | AID 492953 | P68402 | hit rate 1.2% among 340,000 | recombinant PAFAH1B2, FP-rhodamine activity probe, fluorescence polarization;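 active = inhibition above the mean of all tested compounds plus 3 SD, cut at about 24% in these data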
# Target sequence (P68402 whole entry, looked up): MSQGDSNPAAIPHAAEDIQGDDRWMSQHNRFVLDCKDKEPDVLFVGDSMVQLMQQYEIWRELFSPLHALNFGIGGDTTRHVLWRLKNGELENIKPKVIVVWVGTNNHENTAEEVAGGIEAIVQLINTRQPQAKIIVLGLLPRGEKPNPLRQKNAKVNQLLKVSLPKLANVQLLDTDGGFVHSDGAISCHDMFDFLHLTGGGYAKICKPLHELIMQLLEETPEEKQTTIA
# PAFAH1B3 inh: blocks human PAF acetylhydrolase 1B catalytic subunit 3; Q15102; recombinant PAFAH1B3, FP-rhodamine probe, fluorescence polarization; hit rate 0.28% among 340,000; inhibition, % at 3.39 µM;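 active = inhibition above the screen-wide average of all tested compounds plus 3 SD, cut at about 25% in these data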
# Target sequence (Q15102 whole entry, looked up): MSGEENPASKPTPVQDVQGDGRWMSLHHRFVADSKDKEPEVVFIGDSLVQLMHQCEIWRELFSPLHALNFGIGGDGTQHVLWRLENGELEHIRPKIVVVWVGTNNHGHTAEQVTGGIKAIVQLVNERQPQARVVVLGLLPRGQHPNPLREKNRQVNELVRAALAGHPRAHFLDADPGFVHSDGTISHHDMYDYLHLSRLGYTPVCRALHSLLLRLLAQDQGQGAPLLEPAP
# PAFAH2 FP inh: inhibitors of human PAFAH2; Q99487; recombinant PAFAH2, FP-rhodamine activity probe, fluorescence polarization; inhibition, % at 3.39 µM; hit rate 0.99% among 340,000;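 active = inhibition above the mean over all tested compounds plus 3 SD, cut at about 30% in these data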;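 also: inhibitors block probe labeling of enzyme so polarization drops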
# Numbers stand for hits; . = inactive; / = not tested or not shown.
SMILES,ASAP1 GAP inh,pPAFAH FP inh,ARFGAP1 inhibitor,PAFAH1B2 FP inh,PAFAH1B3 inh,PAFAH2 FP inh
CC/C(=N\OC(=O)c1ccc(OC(C)C)cc1)c1ccc(C)cc1,.,29,.,.,.,.
COC(=O)Cc1cc(=O)[nH]c(Nc2nc3ccccc3o2)n1,.,28,.,.,.,.
Nc1n[nH]c2c1C1(CCCCC1)Cc1ccccc1-2,.,.,.,31.8,.,.
O=c1[nH]c(NCCO)nc2c1C1(CCCC1)Cc1ccccc1-2,.,.,.,34.1,.,.
CC(NCCS(=O)(=O)c1ccc(Cl)cc1)c1cccc(Cl)c1 (stereo not drawn),.,.,.,24,.,.
COC(=O)C1=C(C)N(Cc2ccc(C(F)(F)F)cc2)C(=NCc2ccc3c(c2)OCO3)NC1c1ccccc1C(F)(F)F (stereo not drawn),.,/,.,/,/,/
Cc1ccc(S(=O)(=O)NCCC(=O)Nc2ccc(Cl)c(Cl)c2)cc1,.,.,.,29.4,.,.
Cc1nc2oc3c(NCC4CCCO4)ncnc3c2c2c1COC(C)(C)C2 (stereo not drawn),.,.,.,.,.,.
CCCCCCSc1ccc(-c2nc3ccc(C)cn3c2NCc2ccccc2)cc1OC,.,26.0,.,.,.,.
Cc1c(/C=N\NC(=O)C2COc3ccc(C(C)(C)C)cc3O2)c2ccccc2n1C (stereo not drawn),.,27,.,.,.,.
Cc1ccc(S(=O)(=O)Nc2cccc(Cl)c2)cc1NC(=O)C1CC1,.,33.7,.,.,.,.
COc1cccc(CNC(=O)c2ccccc2-c2ccccc2C(=O)O)c1,.,.,.,.,.,.
Cc1ccc(OCCC(=O)OCC(=O)NC2CCCC2)cc1,.,.,.,.,.,.
CCCCOc1ccc(C(=O)OCC(=O)NC2CCCC2)cc1,.,25,.,.,.,85
CN(C(=O)c1cccc(NC(=O)Cc2ccc(NC(=O)C3CCN(C(=O)CCc4ccccc4)CC3)cc2)c1)C1CCCC1,.,/,.,/,/,/
C/C(=N\OC(=O)c1ccc(F)cc1)c1sc(-c2ccc(Cl)cc2)nc1C,.,.,.,.,.,.
COC(=O)C1=C(C)N(Cc2cccc(C(F)(F)F)c2)C(=NCC2CC2)NC1c1cccc(Cl)c1 (stereo not drawn),.,/,.,/,/,/
CC(=O)Nc1cc2nc3ccccc3oc-2cc1=O,.,/,/,/,/,/
Nc1c(/C=C2/C=CC(=O)C(O)=C2)c(=O)nc2sc(CC(=O)N3CCCC3)nn12,.,.,.,.,.,.
O=C(O)c1cccc(Nc2nc3ccccc3nc2NS(=O)(=O)c2cccs2)c1,.,.,.,.,.,.
CC[C@]12c3[nH]c4cc(CCC(=O)N(C)C)ccc4c3CCN1C(=O)[C@@H](CC(=O)NCCN1CCOCC1)C[C@@H]2C(=O)N1CCN(C(=O)C2CC2)CC1,.,.,.,.,.,.
O=C(N/N=C/C1C(c2ccccc2)C1(Cl)Cl)c1cccc(Cl)c1 (stereo not drawn),.,.,.,29.0,.,.
CC[C@]12c3[nH]c4cc(CCC(=O)N(C)C)ccc4c3CCN1C(=O)[C@@H](CC(=O)NC/C=C(\C)CCC=C(C)C)C[C@@H]2C(=O)N1CCN(C(=O)C2CC2)CC1,.,29.1,.,.,.,.
CCOC(=O)C1CCCN(S(=O)(=O)c2cc3[nH]c(=O)c(=O)[nH]c3cc2C)C1 (stereo not drawn),.,.,.,26,.,.
O=C(N/N=C/c1ccc(-c2ccccc2Cl)o1)c1ccccc1,.,.,.,.,.,.
SMILES,ASAP1 GAP inh,pPAFAH FP inh,ARFGAP1 inhibitor,PAFAH1B2 FP inh,PAFAH1B3 inh,PAFAH2 FP inh
Nc1ccc(Br)c2c1C(=O)c1ccccc1C2=O,/,25,/,/,/,/
COCCN1Cc2cc(C(=O)OC)c3c(c2C1=O)c1cc(F)ccc1n3C(=O)c1ccccc1,.,/,.,/,/,/
Cc1nn(C)c(Cl)c1/C=N/OC(=O)c1ccc(F)cc1,.,.,.,.,.,.
O=C(CN1CCN(S(=O)(=O)c2ccc(Cl)cc2)CC1)NC1CC1,.,.,.,29,.,.
Cc1csc(N=Cc2ccc([N+](=O)[O-])o2)n1,.,/,.,/,/,/
CCN(CC)c1ccc(SS(=O)(=O)O)cc1,.,.,.,.,.,.
Cc1cc(C)cc(OCC(=O)OCC(=O)NC2CC2)c1,.,27,.,.,.,.
CCN(CC)c1ccc(/C=C(\C#N)C(=O)c2ccc(Br)cc2)cc1,.,.,.,55,41,81
O=S(=O)(c1ccc2ccccc2c1)N1CCN(C(=S)Nc2ccccc2F)CC1,.,.,.,.,.,.
Cc1nnc(SCC(=O)Nc2sc3c(c2C#N)CCCC3)[nH]c1=O,.,.,.,.,.,.
CC(NC(=O)COC(=O)c1ccc(N(C)C)cc1)c1ccccc1 (stereo not drawn),.,33,.,.,.,79
CCOC(=O)c1ccc(N2CCN(c3ccccc3F)CC2)c(NC(=O)Nc2cccc(OC)c2)c1,.,26,.,.,.,.
COc1ccc2[nH]c3c(c2c1)CCN1C(=O)C(CC(=O)NC/C=C(\C)CCC=C(C)C)C[C@H](C(=O)N(C(C)C)C(C)C)[C@@]31C (stereo partly drawn),.,25.5,.,.,.,.
Cc1sc(-n2c(C)cc(/C=C3\SC(=S)NC3=O)c2C)c(C#N)c1C,.,31,.,.,.,.
CCn1cc([N+](=O)[O-])c(C(=O)Nc2ccn(C34CC5CC(CC(C5)C3)C4)n2)n1,.,.,.,29.0,.,.
CCC(C)NC(=O)c1ccc(CS(=O)(=O)Cc2ccc(Cl)cc2)o1 (stereo not drawn),.,25.5,.,.,.,.
O=c1oc(-c2cccnc2)nc2ccccc12,.,.,.,.,.,.
CC(C)c1ccc(C(C)NCCS(=O)(=O)c2ccc(Br)cc2)cc1 (stereo not drawn),.,.,.,26,.,.
O=C1/C(=C\c2ccco2)SC(=S)N1C1CCCCC1,/,33,/,/,/,/
O=C(COC(=O)C12CC3CC(CC(Br)(C3)C1)C2)N1CCOCC1,.,.,.,.,.,.
C/C(=N\OC(=O)c1ccc(OC(C)C)cc1)c1ccc(C)c(C)c1,.,28,.,.,.,.
CC(NC(=O)c1c(N)[nH]c(C(=O)c2ccccc2)c1-c1ccccc1Br)c1cccc2ccccc12 (stereo not drawn),.,/,.,/,/,/
CCCCn1c(N)c(N(CC(C)C)C(=O)CN2C(=O)NC3(CCC(C(C)(C)CC)CC3)C2=O)c(=O)[nH]c1=O (stereo not drawn),.,/,.,31.3,.,.
O=C(COC(=O)c1ccc2ccccc2n1)Nc1ncc(C(F)(F)F)cc1Cl,.,26.3,.,.,.,.
O=C(COC(=O)C12CC3CC(CC(Cl)(C3)C1)C2)Nc1ccccc1,.,.,.,35,.,60
CC1=CC2=NC(=O)/C(=C\c3cc(C)n(-c4ccc(F)cc4)c3C)C(=N)N2O1,.,.,.,.,.,.
